Laboratory results published in ChEMBL document CHEMBL1828575, “Design, synthesis and antiproliferative activities of biarylolefins based on polyhydroxylated and carbohydrate scaffolds” (Eur J Med Chem, 2011).

Experiments:
Assay type in all cases: functional
[1] = system: CCRF-CEM; test: Cytotoxicity against human CCRF-CEM cells assessed as cellular growth at 10 uM after 48 hrs by SRB assay
Outline: (§1)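 NCI60 single-dose screen of cells in RPMI 1640 with 5% FBS and 2 mM L-glutamine, preincubated 24 h at 37 °C, 5% CO₂. Cells were then exposed 48 h to compound added from DMSO stock. TCA-fixed, stained with 0.4% SRB in 1% acetic acid, dye solubilised in 10 mM Tris base and read at 515 nm. Growth is given as percent of untreated control.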

[2] = system: EKVX; test: Cytotoxicity against human EKVX cells assessed as cellular growth at 10 uM after 48 hrs by SRB assay; outline: as §1
[3] = system: SF-539; test: Cytotoxicity against human SF539 cells assessed as cellular growth at 10 uM after 48 hrs by SRB assay
Outline: (§2)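 NCI-60 panel lines grown in RPMI 1640 with 5% FBS and 2 mM L-glutamine. Plated at 5000–40,000 cells/well and preincubated 24 h at 37 °C, 5% CO₂, with time-zero plates fixed in TCA. Compounds, dissolved in DMSO and diluted in medium, were applied for 48 h. Cells were TCA-fixed (10% final for adherent, 16% for suspension) and stained with 0.4% SRB in 1% acetic acid. Dye was solubilised in 10 mM Tris base and read at 515 nm; growth was expressed as a percentage of untreated control.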

[4] = system: SNB-19; test: Cytotoxicity against human SNB19 cells assessed as cellular growth at 10 uM after 48 hrs by SRB assay; outline: as §2
[5] = system: OVCAR-8; test: Cytotoxicity against human OVCAR8 cells assessed as cellular growth at 10 uM after 48 hrs by SRB assay; outline: as §2
[6] = system: 786-0; test: Cytotoxicity against human 786-0 cells assessed as cellular growth at 10 uM after 48 hrs by SRB assay; outline: as §1
[7] = system: SN12C; test: Cytotoxicity against human SN12C cells assessed as cellular growth at 10 uM after 48 hrs by SRB assay; outline: as §2
[8] = system: SF-539; test: Antitumor activity against human SF539 cells after 48 hrs by SRB assay; conditions: SF-539, 48 h
Outline: (§3)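 NCI60 panel cells grown in RPMI 1640 with 5% FBS and 2 mM L-glutamine, plated at 5000–40,000 cells/well and preincubated 24 h at 37 °C, 5% CO₂. Compound was added from DMSO at five concentrations, 10-fold or 1/2 log dilutions, then incubated 48 h.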

[9] = system: SNB-75; test: Antitumor activity against human SNB75 cells after 48 hrs by SRB assay; conditions: SNB-75, 48 h; outline: as §3
[10] = system: NCI/ADR-RES; test: Antitumor activity against human NCI/ADR-RES cells after 48 hrs by SRB assay
Outline: (§4)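 NCI60 panel in RPMI 1640 with 5% FBS and 2 mM L-glutamine. Cells were plated at 5000–40,000/well by doubling time, held 24 h, then time-zero plates were TCA-fixed. Five concentrations (10-fold or half-log dilutions of DMSO stocks) were applied for 48 h at 37 °C, 5% CO2. Cells were fixed with cold TCA (10% final adherent, 16% suspension) and stained with 0.4% SRB. Bound dye was dissolved in 10 mM Tris and read at 515 nm. GI50, TGI and LC50 were calculated per line.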

[11] = system: MDA-MB-231; test: Antitumor activity against human MDA-MB-231 cells after 48 hrs by SRB assay; conditions: MDA-MB-231, 48 h; outline: as §4
[12] = system: MDA-MB-468; test: Antitumor activity against human MDA-MB-468 cells after 48 hrs by SRB assay; conditions: MDA-MB-468, 48 h; outline: as §4
[13] = system: UO-31; test: Antitumor activity against human UO31 cells after 48 hrs by SRB assay; conditions: UO-31, 48 h; outline: as §3
[14] = system: TK-10; test: Antitumor activity against human TK10 cells after 48 hrs by SRB assay; conditions: TK-10, 48 h; outline: as §3
[15] = system: CAKI-1; test: Antitumor activity against human Caki1 cells after 48 hrs by SRB assay; conditions: CAKI-1, 48 h; outline: as §4
[16] = system: IGROV-1; test: Antitumor activity against human IGROV1 cells after 48 hrs by SRB assay; conditions: IGROV-1, 48 h; outline: as §4
[17] = system: COLO 205; test: Antitumor activity against human COLO205 cells after 48 hrs by SRB assay; conditions: COLO 205, 48 h; outline: as §4
[18] = system: NCI-H460; test: Antitumor activity against human NCI-H460 cells after 48 hrs by SRB assay; conditions: NCI-H460, 48 h; outline: as §4
[19] = system: NCI-H322M; test: Antitumor activity against human NCI-H322M cells after 48 hrs by SRB assay; outline: as §4
[20] = system: NCI-H226; test: Antitumor activity against human NCI-H226 cells after 48 hrs by SRB assay; conditions: NCI-H226, 48 h; outline: as §4
[21] = system: K562; test: Antitumor activity against human K562 cells after 48 hrs by SRB assay; conditions: K562, 48 h; outline: as §4
[22] = read-out: LC50 (the source's name)
[23] = read-out: pLC50 (the source's name) (converted)

COc1cc(/C(=C2\O[C@@H]([C@H]3COC(C)(C)O3)[C@H]3OC(C)(C)O[C@@H]23)c2ccc3ccccc3c2)cc(OC)c1OC
Activity [1]: 82.21% | Activity [2]: 53.7% | Activity [3]: 26.42% | Activity [4]: 29% | Activity [5]: 18.91% | Activity [6]: -1.42% | Activity [7]: 24.83% | GI50 [8]: 14.3 µM | TGI [8]: 79 µM | CC50 [8, 22]: > 100 µM | GI50 [9]: 2.89 µM | TGI [9]: 7.44 µM | CC50 [9, 22]: > 100 µM | GI50 [10]: 4.26 µM | LC50 [10]: > 100 µM | TGI [10]: 22.3 µM | GI50 [11]: 6.28 µM | TGI [11]: 69.7 µM | CC50 [11, 22]: > 100 µM | GI50 ([12]; read-out: GI50): 4.02 µM | CC50 [12, 22]: > 100 µM | TGI ([12]; read-out: TGI): 21.1 µM | GI50 ([12]; read-out: pGI50 (converted)): 3.98 µM | CC50 [12, 23]: > 100 µM | TGI ([12]; read-out: pTGI (converted)): 20.9 µM | GI50 ([13]; read-out: GI50): 3.47 µM | CC50 [13, 22]: > 100 µM | TGI ([13]; read-out: TGI): > 100 µM | GI50 ([13]; read-out: pGI50 (converted)): 3.47 µM | CC50 [13, 23]: > 100 µM | TGI ([13]; read-out: pTGI (converted)): > 100 µM | GI50 ([14]; read-out: GI50): 3.2 µM | CC50 [14, 22]: > 100 µM | TGI ([14]; read-out: TGI): 7.2 µM | GI50 ([14]; read-out: pGI50 (converted)): 3.16 µM | CC50 [14, 23]: > 100 µM | TGI ([14]; read-out: pTGI (converted)): 7.24 µM | GI50 ([15]; read-out: GI50): 4.54 µM | CC50 [15, 22]: > 100 µM | TGI ([15]; read-out: TGI): > 100 µM | GI50 ([15]; read-out: pGI50 (converted)): 3.63 µM | CC50 [15, 23]: > 100 µM | TGI ([15]; read-out: pTGI (converted)): > 100 µM | GI50 ([16]; read-out: GI50): 3.3 µM | CC50 [16, 22]: > 100 µM | TGI ([16]; read-out: TGI): > 100 µM | GI50 ([16]; read-out: pGI50 (converted)): 2.82 µM | CC50 [16, 23]: > 100 µM | TGI ([16]; read-out: pTGI): > 100 µM | GI50 ([17]; read-out: GI50): 6.97 µM | CC50 [17, 22]: > 100 µM | TGI ([17]; read-out: TGI): > 100 µM | GI50 ([17]; read-out: pGI50 (converted)): 6.92 µM | CC50 [17, 23]: > 100 µM | TGI ([17]; read-out: pTGI (converted)): > 100 µM | GI50 ([18]; read-out: GI50): 4.1 µM | CC50 [18, 22]: > 100 µM | TGI ([18]; read-out: TGI): > 100 µM | GI50 ([18]; read-out: pGI50 (converted)): 4.07 µM | CC50 [18, 23]: > 100 µM | TGI ([18]; read-out: pTGI): > 100 µM | GI50 ([19]; read-out: GI50): 6.74 µM | CC50 [19, 22]: > 100 µM | TGI ([19]; read-out: TGI): > 100 µM | GI50 ([19]; read-out: pGI50 (converted)): 5.75 µM | CC50 [19, 23]: > 100 µM | TGI ([19]; read-out: pTGI): > 100 µM | GI50 ([20]; read-out: GI50): 3.49 µM | CC50 [20, 22]: > 100 µM | TGI ([20]; read-out: TGI): 60 µM | GI50 ([20]; read-out: pGI50 (converted)): 3.47 µM | CC50 [20, 23]: > 100 µM | TGI ([20]; read-out: pTGI (converted)): 60.3 µM | GI50 ([21]; read-out: GI50): 4.02 µM | CC50 [21, 22]: > 100 µM | TGI ([21]; read-out: TGI): > 100 µM | GI50 ([21]; read-out: pGI50 (converted)): 3.98 µM | CC50 [21, 23]: > 100 µM | TGI ([21]; read-out: pTGI): > 100 µM
